# ChEMBL document CHEMBL1938326, “Synthesis and in vitro and in vivo anticancer activity of novel phenylmethylene bis-isoxazolo[4,5-b]azepines” (Bioorg Med Chem Lett, 2012)
# The source made the active and inactive calls. The rule behind the calls is not given here.
# Columns and labels:
# [1] = Cytotoxicity against […] cells after 48 hrs by MTT assay; format: functional, cell-based; conditions: Mus musculus, Ehrlich
# Method in brief: (§1)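 Cells grown with 10% FBS, 1% L-glutamine and antibiotics at 37 °C, 5% CO₂. Seeded at 1 × 10⁵ cells/mL and incubated 24 h. Compounds added from DMSO stocks, final DMSO <1%, for 48 h. MTT (2.5 mg/mL) added for 2 h, then OD read at 490 nm. IC50 (50% reduction in OD versus untreated) taken from dose–response curves; three independent determinations.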
# [2] = tested on: MCF7; experiment: Cytotoxicity against human MCF7 cells after 48 hrs by MTT assay; format: functional, cell-based; conditions: MCF7, 48 h; method in brief: as §1
# [3] = tested on: HeLa; experiment: Cytotoxicity against human HeLa cells after 48 hrs by MTT assay; format: functional, cell-based; method in brief: as §1
# [4] = Antitumor activity against […] cells xenografted in Swiss albino mouse assessed as increase in life span at 5 mg/kg, ip qd administered for 9 days; format: functional, Ehrlich; conditions: route intraperitoneal
# Method in brief: (§2)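 Female Swiss albino mice, 8 weeks old and 20–25 g, received 0.2 mL of 2 × 10⁶ EAC cells/mouse i.p. on day 0. Daily dosing started 24 h later and ran 9 days; controls received sterile saline i.p. After day-14 sacrifice of five per group, mortality was recorded daily for 30 days. MST = (first + last death day)/2; %ILS = [(MST treated/MST control) − 1] × 100.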
# [5] = tested on: Mus musculus; experiment: Protective effect on haemopoietic system in Swiss albino mouse xenografted with […] cells assessed as change in hemoglobin level at 10 mg/kg, ip qd administered for 9 days measured after 14 days (reference value: 5.8 +/- 0.7 g%); format: functional, Ehrlich; conditions: route intraperitoneal
# Method in brief: (§3)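 Swiss albino female mice (8 weeks, n = 10 per group) inoculated ip with EAC cells (0.2 mL of 2 × 10⁶ cells/mouse), then dosed daily for 9 days starting 24 h after inoculation. On day 14, hemoglobin, RBC, WBC and differential leukocyte counts were compared with uninoculated normal and EAC control groups; mean ± SEM.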
# [6] = tested on: Mus musculus; experiment: Protective effect on haemopoietic system in Swiss albino mouse xenografted with […] cells assessed as change in neutrophils count at 5 mg/kg, ip qd administered for 9 days measured after 14 days (reference value: 73 +/- 1.3 %); format: functional, Ehrlich; conditions: route intraperitoneal; method in brief: as §3
# [7] = tested on: Mus musculus; experiment: Protective effect on haemopoietic system in Swiss albino mouse xenografted with […] cells assessed as change in lymphocytes count at 5 mg/kg, ip qd administered for 9 days measured after 14 days (reference value: 23 +/- 0.6 %); format: functional, Ehrlich; conditions: route intraperitoneal; method in brief: as §3
# [8] = Antitumor activity against […] cells xenografted in Swiss albino mouse assessed as change in tumor volume at 10 mg/kg, ip qd administered for 9 days measured after 14 days (reference value: 12.1 +/- 0.9 ml); format: functional, Ehrlich; conditions: route intraperitoneal
# [9] = tested on: Mus musculus; experiment: Protective effect on haemopoietic system in Swiss albino mouse xenografted with […] cells assessed as change in lymphocytes count at 10 mg/kg, ip qd administered for 9 days measured after 14 days (reference value: 23 +/- 0.6 %); format: functional, Ehrlich; conditions: route intraperitoneal; method in brief: as §3
# [10] = tested on: Mus musculus; experiment: Protective effect on haemopoietic system in Swiss albino mouse xenografted with […] cells assessed as RBC count at 10 mg/kg, ip qd administered for 9 days measured after 14 days; format: functional, organism-based; design: dose 10 mg/kg; conditions: Ehrlich; method in brief: as §3
# [11] = tested on: Mus musculus; experiment: Toxicity in Swiss albino mouse xenografted with […] cells assessed as change in body weight at 10 mg/kg, ip qd administered for 9 days measured after 14 days (reference value: 12.2 +/- 0.8 g); format: organism-based, Ehrlich; design: dose 10 mg/kg, route intraperitoneal; conditions: in vivo, 336 h
# [12] = Antitumor activity against […] cells xenografted in Swiss albino mouse assessed as packed cell volume at 5 mg/kg, ip qd administered for 9 days measured after 14 days (reference value: 2.8 +/- 0.5 ml); format: functional, Ehrlich; conditions: route intraperitoneal
# [13] = Antitumor activity against […] cells xenografted in Swiss albino mouse assessed as increase in life span at 10 mg/kg, ip qd administered for 9 days; format: functional, Ehrlich; conditions: route intraperitoneal; method in brief: as §2
# [14] = tested on: Mus musculus; experiment: Protective effect on haemopoietic system in Swiss albino mouse xenografted with […] cells assessed as change in hemoglobin level at 5 mg/kg, ip qd administered for 9 days measured after 14 days (reference value: 5.8 +/- 0.7 g%); format: functional, Ehrlich; conditions: route intraperitoneal; method in brief: as §3
# [15] = tested on: Mus musculus; experiment: Protective effect on haemopoietic system in Swiss albino mouse xenografted with […] cells assessed as RBC count at 5 mg/kg, ip qd administered for 9 days measured after 14 days; format: functional, organism-based; design: dose 5 mg/kg; conditions: Ehrlich; method in brief: as §3
# [16] = Antitumor activity against […] cells xenografted in Swiss albino mouse assessed as mean survival time at 10 mg/kg, ip qd administered for 9 days measured after 14 days (reference value: 13.7+/- 0.4 days); format: functional, Ehrlich; conditions: route intraperitoneal; method in brief: as §2
# [17] = Antitumor activity against […] cells xenografted in Swiss albino mouse assessed as change in tumor volume at 5 mg/kg, ip qd administered for 9 days measured after 14 days (reference value: 12.1 +/- 0.9 ml); format: functional, Ehrlich; conditions: route intraperitoneal
# [18] = tested on: Mus musculus; experiment: Protective effect on haemopoietic system in Swiss albino mouse xenografted with […] cells assessed as change in neutrophils count at 10 mg/kg, ip qd administered for 9 days measured after 14 days (reference value: 73 +/- 1.3 %); format: functional, Ehrlich; conditions: route intraperitoneal; method in brief: as §3
# [19] = tested on: Mus musculus; experiment: Reduction in ascetic fluid volume in Swiss albino mouse xenografted with […] cells at 5 to 10 mg/kg, ip qd administered for 9 days measured after 14 days; format: functional, organism-based; conditions: Ehrlich
# [20] = Antitumor activity against […] cells xenografted in Swiss albino mouse assessed as packed cell volume at 10 mg/kg, ip qd administered for 9 days measured after 14 days (reference value: 2.8 +/- 0.5 ml); format: functional, Ehrlich; conditions: route intraperitoneal
# [21] = tested on: Mus musculus; experiment: Toxicity in Swiss albino mouse xenografted with human EAC cells assessed as change in body weight at 5 mg/kg, ip qd administered for 9 days measured after 14 days (reference value: 12.2 +/- 0.8 g); format: organism-based, Ehrlich; design: dose 5 mg/kg, route intraperitoneal; conditions: in vivo, 336 h
# [22] = tested on: Mus musculus; experiment: Protective effect on haemopoietic system in Swiss albino mouse xenografted with […] cells assessed as WBC count at 10 mg/kg, ip qd administered for 9 days measured after 14 days; format: functional, organism-based; design: dose 10 mg/kg; conditions: Ehrlich; method in brief: as §3
# [23] = tested on: Ehrlich; experiment: Antitumor activity against […] cells xenografted in Swiss albino mouse assessed as viable tumor cell count at 10 mg/kg, ip qd administered for 9 days measured after 14 days by trypan blue assay; format: functional, organism-based; design: dose 10 mg/kg
# [24] = tested on: Ehrlich; experiment: Antitumor activity against […] cells xenografted in Swiss albino mouse assessed as viable tumor cell count at 5 mg/kg, ip qd administered for 9 days measured after 14 days by trypan blue assay; format: functional, organism-based; design: dose 5 mg/kg
# [25] = tested on: Mus musculus; experiment: Protective effect on haemopoietic system in Swiss albino mouse xenografted with […] cells assessed as change in monocytes count at 10 mg/kg, ip qd administered for 9 days measured after 14 days (reference value: 2.4 +/- 0.1 %); format: functional, Ehrlich; conditions: route intraperitoneal; method in brief: as §3
# [26] = tested on: Mus musculus; experiment: Protective effect on haemopoietic system in Swiss albino mouse xenografted with […] cells assessed as change in monocytes count at 5 mg/kg, ip qd administered for 9 days measured after 14 days (reference value: 2.4 +/- 0.1 %); format: functional, Ehrlich; conditions: route intraperitoneal; method in brief: as §3
# [27] = Antitumor activity against […] cells xenografted in Swiss albino mouse assessed as mean survival time at 5 mg/kg, ip qd administered for 9 days measured after 14 days (reference value: 13.7+/- 0.4 days); format: functional, Ehrlich; conditions: route intraperitoneal; method in brief: as §2
# [28] = tested on: Mus musculus; experiment: Protective effect on haemopoietic system in Swiss albino mouse xenografted with […] cells assessed as WBC count at 5 mg/kg, ip qd administered for 9 days measured after 14 days; format: functional, organism-based; design: dose 5 mg/kg; conditions: Ehrlich; method in brief: as §3
compound,measurement,setting,value
Cc1ccc(C2CC(c3ccccc3)=Nc3c(C)noc3C2C(c2ccccc2)C2c3onc(C)c3N=C(c3ccccc3)CC2c2ccc(C)cc2)cc1 (centres undefined),IC50,[1],51.6 µg/mL
same,IC50,[2],50.1 µg/mL
same,IC50,[3],53.3 µg/mL
Cc1ccc(C2=Nc3c(C)noc3C(C(c3ccccc3)C3c4onc(C)c4N=C(c4ccc(C)cc4)CC3c3ccccc3)C(c3ccccc3)C2)cc1 (centres undefined),IC50,[1],50.1 µg/mL
same,IC50,[2],55.9 µg/mL
same,IC50,[3],55.1 µg/mL
Cc1noc2c1N=C(c1ccccc1)CC(c1ccccc1)C2C(c1ccc(Cl)cc1)C1c2onc(C)c2N=C(c2ccccc2)CC1c1ccccc1 (centres undefined),IC50,[1],60.4 µg/mL
same,IC50,[2],59 µg/mL
same,IC50,[3],55.9 µg/mL
Cc1ccc(C(C2c3onc(C)c3N=C(c3ccccc3)CC2c2ccccc2)C2c3onc(C)c3N=C(c3ccccc3)CC2c2ccccc2)cc1 (centres undefined),IC50,[1],48.2 µg/mL
same,IC50,[2],41.9 µg/mL
same,IC50,[3],38.4 µg/mL
Cc1noc2c1N=C(c1ccccc1)CC(c1ccccc1)C2C(c1ccccc1)C1c2onc(C)c2N=C(c2ccccc2)CC1c1ccccc1 (centres undefined),IC50,[1],66.5 µg/mL
same,IC50,[2],68.9 µg/mL
same,IC50,[3],68.7 µg/mL
Cc1noc2c1N=C(c1cccs1)CC(c1ccccc1)C2C(c1ccccc1)C1c2onc(C)c2N=C(c2cccs2)CC1c1ccccc1 (centres undefined),Activity,[4],29.9%
same,Activity,[5],8.5 g%
same,IC50,[1],26.1 µg/mL
same,Activity,[6],54%
same,Activity,[7],35%
same,Activity,[8],4.9 mL
same,Activity,[9],51%
same,Activity,[10],Active
same,Activity,[11],6.7 g
same,Activity,[12],1.8 mL
same,Activity,[13],73.7%
same,Activity,[14],7.3 g%
same,Activity,[15],Active
same,MSD,[16],23.8 days
same,Activity,[17],7.3 mL
same,Activity,[18],36%
same,Activity,[19],Active
same,Activity,[20],1.1 mL
same,Activity,[21],8.3 g
same,IC50,[2],24.1 µg/mL
same,Activity,[22],Active
same,Activity,[23],Active
same,Activity,[24],Active
same,Activity,[25],1.4%
same,IC50,[3],28.5 µg/mL
same,Activity,[26],1.9%
same,MSD,[27],17.8 days
same,Activity,[28],Active
COc1ccc(C2CC(c3ccccc3)=Nc3c(C)noc3C2C(c2ccccc2)C2c3onc(C)c3N=C(c3ccccc3)CC2c2ccc(OC)cc2)cc1 (centres undefined),IC50,[1],40.1 µg/mL
same,IC50,[2],53.8 µg/mL
same,IC50,[3],45.6 µg/mL
COc1ccc(C(C2c3onc(C)c3N=C(c3ccccc3)CC2c2ccccc2)C2c3onc(C)c3N=C(c3ccccc3)CC2c2ccccc2)cc1 (centres undefined),IC50,[1],41.9 µg/mL
same,IC50,[2],57.3 µg/mL
same,IC50,[3],65.9 µg/mL
Cc1noc2c1N=C(c1ccco1)CC(c1ccccc1)C2C(c1ccccc1)C1c2onc(C)c2N=C(c2ccco2)CC1c1ccccc1 (centres undefined),Activity,[4],8.8%
same,Activity,[5],7.4 g%
same,IC50,[1],28.9 µg/mL
same,Activity,[6],63%
same,Activity,[7],29%
same,Activity,[8],8.5 mL
same,Activity,[9],46%
same,Activity,[10],Active
same,Activity,[11],9.6 g
same,Activity,[12],2.1 mL
same,Activity,[13],33.6%
same,Activity,[14],6 g%
same,Activity,[15],Active
same,MSD,[16],18.3 days
same,Activity,[17],11 mL
same,Activity,[18],49%
same,Activity,[19],Active
same,Activity,[20],1.6 mL
same,Activity,[21],10.6 g
same,IC50,[2],35.9 µg/mL
same,Activity,[22],Active
same,Activity,[23],Active
same,Activity,[25],1.7%
same,IC50,[3],32.7 µg/mL
same,Activity,[26],2.1%
same,MSD,[27],14.9 days
same,Activity,[28],Active
Cc1noc2c1N=C(c1ccc(Cl)cc1)CC(c1ccccc1)C2C(c1ccccc1)C1c2onc(C)c2N=C(c2ccc(Cl)cc2)CC1c1ccccc1 (centres undefined),IC50,[1],58.5 µg/mL
same,IC50,[2],61.1 µg/mL
same,IC50,[3],60.2 µg/mL
